Where “and” joins values, the source holds several entries; their conditions need not be identical. Equal entries are not always repeated.
System: Fibroblast
Assay: Multiplex assay against human fibroblast
Format: toxicity, cell-based
Procedure, shortened: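 Live cells were stained at seeding with Hoechst33342, BioTracker Green Microtubule Cytoskeleton Dye, MitoTracker Red and Annexin V Alexa Fluor 680, then imaged on a CQ1 microscope at 37°C and 5% CO2 after compound addition. CellPathfinder machine-learning gating split cells into Hoechst high-intensity objects or normal cells. Normal cells were split into healthy, pyknosed or fragmented nuclei, and pyknosed cells into mitotic or apoptotic. Tubulin, mitochondrial-mass and membrane-permeability phenotypes are per cents of healthy-nucleus cells.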

[1] = 12 h, 1 µM, compound concentration 1 uM
[2] = 12 h, 10 µM, compound concentration 10 uM
[3] = 24 h, 1 µM, compound concentration 1 uM
[4] = 24 h, 10 µM, compound concentration 10 uM
[5] = 48 h, 1 µM, compound concentration 1 uM
[6] = 48 h, 10 µM, compound concentration 10 uM

COc1cc(NC(=O)CCN2CCC(OC(=O)Nc3ccccc3-c3ccccc3)CC2)c(Cl)cc1CNC[C@H](O)c1ccc(O)c2[nH]c(=O)ccc12 [BATEFENTEROL]
Population Apoptotic (%) [1]: 53% and 37%
Population Fragmented Nuclei (%) [1]: 25%
Population Healthy Nuclei (%) [1]: 58% and 54%
Population Hoechst High Intensity Objects (%) [1]: 2% and 3%
Population Membrane Permeable-Phenotype (%) [1]: 0% and 3%
Population Mitochondria Different-Phenotype (%) [1]: 13% and 7%
Population Mitotic Cells (%) [1]: 46% and 62%
Population Normal (%) [1]: 97% and 96%
Population Pyknosed Nuclei (%) [1]: 15% and 20%
Population Tubulin-Different-Phenotype (%) [1]: 42% and 50%
Total Cell Count [1]: 181 and 124
Population Apoptotic (%) [2]: 46% and 41%
Population Fragmented Nuclei (%) [2]: 24% and 44%
Population Healthy Nuclei (%) [2]: 59% and 41%
Population Hoechst High Intensity Objects (%) [2]: 2%
Population Membrane Permeable-Phenotype (%) [2]: 0% and 1%
Population Mitochondria Different-Phenotype (%) [2]: 22% and 23%
Population Mitotic Cells (%) [2]: 53% and 58%
Population Normal (%) [2]: 97%
Population Pyknosed Nuclei (%) [2]: 16% and 13%
Population Tubulin-Different-Phenotype (%) [2]: 63% and 84%
Total Cell Count [2]: 199 and 128
Population Apoptotic (%) [3]: 55% and 50%
Population Fragmented Nuclei (%) [3]: 21% and 26%
Population Healthy Nuclei (%) [3]: 62% and 59%
Population Hoechst High Intensity Objects (%) [3]: 1% and 2%
Population Membrane Permeable-Phenotype (%) [3]: 0% and 3%
Population Mitochondria Different-Phenotype (%) [3]: 7% and 10%
Population Mitotic Cells (%) [3]: 44% and 50%
Population Normal (%) [3]: 98% and 97%
Population Pyknosed Nuclei (%) [3]: 15% and 14%
Population Tubulin-Different-Phenotype (%) [3]: 39% and 57%
Total Cell Count [3]: 174 and 131
Population Apoptotic (%) [4]: 51% and 81%
Population Fragmented Nuclei (%) [4]: 35% and 46%
Population Healthy Nuclei (%) [4]: 53% and 45%
Population Hoechst High Intensity Objects (%) [4]: 0% and 1%
Population Membrane Permeable-Phenotype (%) [4]: 0% and 1%
Population Mitochondria Different-Phenotype (%) [4]: 34% and 14%
Population Mitotic Cells (%) [4]: 48% and 18%
Population Normal (%) [4]: 99% and 98%
Population Pyknosed Nuclei (%) [4]: 11% and 8%
Population Tubulin-Different-Phenotype (%) [4]: 63% and 80%
Total Cell Count [4]: 247 and 136
Population Apoptotic (%) [5]: 62% and 66%
Population Fragmented Nuclei (%) [5]: 23% and 29%
Population Healthy Nuclei (%) [5]: 54% and 56%
Population Hoechst High Intensity Objects (%) [5]: 3%
Population Membrane Permeable-Phenotype (%) [5]: 0% and 4%
Population Mitochondria Different-Phenotype (%) [5]: 18% and 14%
Population Mitotic Cells (%) [5]: 37% and 33%
Population Normal (%) [5]: 96%
Population Pyknosed Nuclei (%) [5]: 22% and 14%
Population Tubulin-Different-Phenotype (%) [5]: 53% and 70%
Total Cell Count [5]: 185 and 130
Population Apoptotic (%) [6]: 74% and 88%
Population Fragmented Nuclei (%) [6]: 22% and 45%
Population Healthy Nuclei (%) [6]: 54% and 48%
Population Hoechst High Intensity Objects (%) [6]: 1% and 0%
Population Membrane Permeable-Phenotype (%) [6]: 0% and 1%
Population Mitochondria Different-Phenotype (%) [6]: 45% and 15%
Population Mitotic Cells (%) [6]: 25% and 11%
Population Normal (%) [6]: 98% and 99%
Population Tubulin-Different-Phenotype (%) [6]: 77% and 76%
Total Cell Count [6]: 213 and 144
